Reference: ChEMBL document CHEMBL4350954, “Identification of Thienopyrimidine Scaffold as an Inhibitor of the ABC Transport Protein ABCC1 (MRP1) and Related Transporters Using a Combined Virtual Screening Approach” (J Med Chem, 2019)

Tests used:
Format in all cases: cell-based
[1] = biological target: T1, Broad substrate specificity ATP-binding cassette transporter ABCG2 (Homo sapiens, UniProt Q9UNQ0); assay: Inhibition of ABCG2 (unknown origin) expressed in MDCK2 cells co-expressing BCRP (unknown origin) assessed as effect on pheophorbide A accumulation pre-incubated for 20 mins followed by pheophorbide A addition and measured after 120 mins by flow cytometric analysis
T1 sequence (Q9UNQ0 whole entry): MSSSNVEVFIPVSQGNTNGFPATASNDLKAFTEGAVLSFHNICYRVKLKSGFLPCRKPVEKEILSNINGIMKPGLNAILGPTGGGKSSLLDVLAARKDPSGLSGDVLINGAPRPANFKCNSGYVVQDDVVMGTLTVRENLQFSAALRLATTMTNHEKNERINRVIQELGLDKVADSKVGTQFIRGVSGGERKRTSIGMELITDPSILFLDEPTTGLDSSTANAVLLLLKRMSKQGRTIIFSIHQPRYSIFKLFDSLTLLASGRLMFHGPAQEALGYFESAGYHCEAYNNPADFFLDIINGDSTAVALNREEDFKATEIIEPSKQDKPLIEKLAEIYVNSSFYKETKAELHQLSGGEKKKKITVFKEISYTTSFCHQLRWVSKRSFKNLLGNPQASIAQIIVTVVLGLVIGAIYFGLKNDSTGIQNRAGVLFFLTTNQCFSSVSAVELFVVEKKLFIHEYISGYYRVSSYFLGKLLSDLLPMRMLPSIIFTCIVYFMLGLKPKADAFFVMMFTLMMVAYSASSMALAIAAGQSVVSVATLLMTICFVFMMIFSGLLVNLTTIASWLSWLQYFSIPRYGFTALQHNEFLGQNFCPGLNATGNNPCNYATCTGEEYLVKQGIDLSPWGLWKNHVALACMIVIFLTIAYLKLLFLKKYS
Method in brief: (§1)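 Pheophorbide A accumulation assay in ABCG2-transfected MDCK II BCRP cells. Ko143 at 10 µM set 100% and no compound set 0%. Screening was at 10 µM; compounds reaching >20% (+SEM) got IC50 curves constrained to the Ko143 maximum at 10 µM. Values are reported as mean ± SEM.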

ABCG2 (BCRP) = biological target: T2, ABCG2 (BCRP) (Homo sapiens, UniProt Q9UNQ0); assay: Inhibition of ABCG2 (unknown origin) expressed in MDCK2 cells co-expressing BCRP (unknown origin) assessed as effect on pheophorbide A accumulation at 10 uM pre-incubated for 20 mins followed by pheophorbide A addition and measured after 120 mins by flow cytometric analysis relative to Ko143; settings: probe pheophorbide A; method in brief: as §1
T2 sequence (Q9UNQ0 whole entry): T1 sequence (Q9UNQ0 whole entry)

[2] = biological target: T3, Multidrug resistance-associated protein 1 (Homo sapiens, UniProt P33527); assay: Inhibition of MRP1 in human COR-L23/R cells assessed reduction in tritiated daunomycin efflux incubated for 2 hrs by radioactivity-based assay
T3 sequence (P33527 whole entry): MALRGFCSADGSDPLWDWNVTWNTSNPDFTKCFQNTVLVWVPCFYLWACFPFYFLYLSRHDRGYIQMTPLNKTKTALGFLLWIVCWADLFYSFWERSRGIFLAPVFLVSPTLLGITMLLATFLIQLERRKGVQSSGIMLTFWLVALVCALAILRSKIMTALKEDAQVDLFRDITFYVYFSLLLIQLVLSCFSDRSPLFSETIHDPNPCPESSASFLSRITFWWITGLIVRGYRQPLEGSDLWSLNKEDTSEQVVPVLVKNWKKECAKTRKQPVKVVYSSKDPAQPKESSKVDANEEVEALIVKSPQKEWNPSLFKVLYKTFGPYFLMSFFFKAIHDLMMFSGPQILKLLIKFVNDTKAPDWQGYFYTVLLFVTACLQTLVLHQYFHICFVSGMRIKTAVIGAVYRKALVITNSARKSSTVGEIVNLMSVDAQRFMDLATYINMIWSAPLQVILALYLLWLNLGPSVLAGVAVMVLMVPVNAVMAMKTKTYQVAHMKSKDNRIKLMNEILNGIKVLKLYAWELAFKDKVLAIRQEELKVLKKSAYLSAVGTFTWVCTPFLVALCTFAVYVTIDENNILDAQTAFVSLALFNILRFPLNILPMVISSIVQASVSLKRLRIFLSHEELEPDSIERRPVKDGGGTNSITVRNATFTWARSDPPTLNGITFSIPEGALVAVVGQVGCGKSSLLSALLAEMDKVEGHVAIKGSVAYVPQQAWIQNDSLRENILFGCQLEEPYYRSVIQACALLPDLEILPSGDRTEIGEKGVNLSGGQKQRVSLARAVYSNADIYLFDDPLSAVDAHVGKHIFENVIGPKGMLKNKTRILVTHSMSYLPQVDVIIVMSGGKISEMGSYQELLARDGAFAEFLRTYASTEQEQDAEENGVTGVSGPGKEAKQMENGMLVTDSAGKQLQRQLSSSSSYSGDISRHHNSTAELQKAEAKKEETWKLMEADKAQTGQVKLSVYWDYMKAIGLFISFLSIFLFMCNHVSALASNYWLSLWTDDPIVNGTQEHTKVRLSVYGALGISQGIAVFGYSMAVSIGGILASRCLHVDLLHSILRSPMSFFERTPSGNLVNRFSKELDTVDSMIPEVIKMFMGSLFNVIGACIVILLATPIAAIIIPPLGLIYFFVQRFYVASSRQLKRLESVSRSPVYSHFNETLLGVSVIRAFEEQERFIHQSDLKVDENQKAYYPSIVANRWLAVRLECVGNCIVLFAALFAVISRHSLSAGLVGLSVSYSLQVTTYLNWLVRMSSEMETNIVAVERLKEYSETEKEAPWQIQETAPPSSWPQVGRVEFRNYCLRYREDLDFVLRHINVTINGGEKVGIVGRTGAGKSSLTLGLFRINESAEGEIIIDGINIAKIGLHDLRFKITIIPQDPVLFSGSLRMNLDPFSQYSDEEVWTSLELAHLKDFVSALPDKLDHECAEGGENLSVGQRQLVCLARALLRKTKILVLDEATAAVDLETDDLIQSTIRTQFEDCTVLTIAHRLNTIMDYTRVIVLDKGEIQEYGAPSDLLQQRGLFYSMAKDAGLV

[3] = biological target: ATP-dependent translocase ABCB1 (Homo sapiens, UniProt P08183); assay: Inhibition of ABCB1 in human A2780/ADR cells preincubated for 30 mins followed by calcein AM addition and measured at 60 secs time interval by fluorescence assay
Sequence of ATP-dependent translocase ABCB1 (P08183 whole entry): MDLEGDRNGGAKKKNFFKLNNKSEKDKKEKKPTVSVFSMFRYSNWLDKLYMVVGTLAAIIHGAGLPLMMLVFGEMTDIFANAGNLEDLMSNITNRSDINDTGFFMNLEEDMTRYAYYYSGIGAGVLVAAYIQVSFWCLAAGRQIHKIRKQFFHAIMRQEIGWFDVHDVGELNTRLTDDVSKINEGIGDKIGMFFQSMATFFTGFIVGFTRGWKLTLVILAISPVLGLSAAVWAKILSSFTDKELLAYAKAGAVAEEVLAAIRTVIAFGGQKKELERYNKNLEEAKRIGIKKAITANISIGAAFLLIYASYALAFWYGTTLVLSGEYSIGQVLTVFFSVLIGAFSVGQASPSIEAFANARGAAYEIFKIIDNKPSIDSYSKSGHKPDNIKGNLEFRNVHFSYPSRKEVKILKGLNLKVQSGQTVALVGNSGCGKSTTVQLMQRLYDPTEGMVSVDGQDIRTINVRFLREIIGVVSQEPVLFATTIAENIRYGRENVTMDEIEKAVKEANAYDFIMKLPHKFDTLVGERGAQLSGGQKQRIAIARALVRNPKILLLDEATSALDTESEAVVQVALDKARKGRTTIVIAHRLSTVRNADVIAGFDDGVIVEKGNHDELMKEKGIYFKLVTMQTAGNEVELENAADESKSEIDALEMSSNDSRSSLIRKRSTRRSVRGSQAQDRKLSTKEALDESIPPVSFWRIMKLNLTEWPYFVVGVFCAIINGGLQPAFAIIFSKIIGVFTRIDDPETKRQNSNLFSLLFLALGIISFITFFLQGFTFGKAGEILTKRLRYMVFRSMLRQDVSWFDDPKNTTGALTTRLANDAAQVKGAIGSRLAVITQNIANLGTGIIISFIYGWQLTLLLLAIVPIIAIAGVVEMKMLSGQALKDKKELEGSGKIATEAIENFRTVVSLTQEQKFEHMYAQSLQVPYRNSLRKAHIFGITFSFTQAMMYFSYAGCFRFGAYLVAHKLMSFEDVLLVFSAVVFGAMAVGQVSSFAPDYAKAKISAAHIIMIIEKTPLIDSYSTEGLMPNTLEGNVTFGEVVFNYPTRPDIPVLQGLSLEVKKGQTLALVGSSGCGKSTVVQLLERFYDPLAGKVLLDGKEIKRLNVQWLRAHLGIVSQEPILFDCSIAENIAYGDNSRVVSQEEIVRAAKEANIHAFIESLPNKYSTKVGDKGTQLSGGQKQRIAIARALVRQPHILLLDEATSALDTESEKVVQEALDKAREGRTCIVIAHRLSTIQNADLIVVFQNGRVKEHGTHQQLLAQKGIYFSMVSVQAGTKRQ

[4] = biological target: T3, Multidrug resistance-associated protein 1; assay: Inhibition of ABCC1 in human H69AR cells preincubated for 30 mins followed by calcein-AM addition measured at 60 secs time interval by fluorescence assay
Method in brief: (§2)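 Calcein AM accumulation assay in H69AR small-cell lung cancer cells, which express only ABCC1. Inhibited efflux lets calcein AM build up intracellularly, where esterases cleave it to fluorescent calcein. The screen used 10 µM, scaled to a standard ABCC1 inhibitor at 10 µM as 100%. Hits reaching ≥20% inhibition (+SEM) went on to IC50 curves, constrained to that 100% maximum. Values are means of ≥3 independent experiments in duplicate ± SEM.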

ABCB1 (P-gp) = ABCB1 (P-gp) (Homo sapiens, UniProt P08183); assay: Inhibition of ABCB1 in human A2780/ADR cells at 10 uM preincubated for 30 mins followed by calcein AM addition and measured at 60 secs time interval by fluorescence assay relative to cyclosporine A; settings: probe calcein AM
Sequence of ABCB1 (P-gp) (P08183 whole entry): as above

ABCC1 (MRP1) = ABCC1 (MRP1) (Homo sapiens, UniProt P33527); assay: Inhibition of ABCC1 in human H69AR cells at 10 uM preincubated for 30 mins followed by calcein-AM addition measured at 60 secs time interval by fluorescence assay relative to control; settings: probe calcein-AM; method in brief: as §2
Sequence of ABCC1 (MRP1) (P33527 whole entry): as the sequence (P33527 whole entry) above

Row | IC50 [1] [µM] | inhibition at 2 h, 10 µM (ABCG2 (BCRP)) [%] | IC50 [2] [µM] | IC50 [3] [µM] | IC50 [4] [µM] | inhibition at 1 min, 10 µM (ABCB1 (P-gp)) [%] | inhibition at 1 min, 10 µM (ABCC1 (MRP1)) [%] | Structure (SMILES)
1 | – | – | 0.122 | – | – | – | – | CCOC(=O)Cn1c2cccc(C(N)=O)c2c2ncnc(N3CCN(CCc4ccc(F)c(F)c4)CC3)c21
2 | 1.39 | ≥ 20 | – | 4.83 | 22.7 | ≥ 20 | ≥ 20 | Cc1nc2cc(NC(=O)C3CCCN(c4cc(-n5cccn5)ncn4)C3)ccc2s1 (stereo not drawn)
3 | – | – | – | 26.4 | – | ≥ 20 | – | Cc1ccccc1-n1nnnc1SCC(=O)N1CCN(Cc2ccccc2)CC1
4 | 14.4 | ≥ 20 | – | 31 | – | ≥ 20 | – | O=C(CSc1nnc(-c2ccc(F)cc2)o1)N1CCN(Cc2ccc3c(c2)CCO3)CC1
5 | 11.8 | ≥ 20 | – | 14.5 | – | ≥ 20 | – | CCCc1cc(N2CCN(CCOc3cccc4ccccc34)CC2)n2nc3nc(C)cc(C)c3c2n1

Second part, the compound before the results:

Row | Structure (SMILES) | IC50 [1] [µM] | inhibition at 2 h, 10 µM (ABCG2 (BCRP)) [%] | IC50 [2] [µM] | IC50 [3] [µM] | IC50 [4] [µM] | inhibition at 1 min, 10 µM (ABCB1 (P-gp)) [%] | inhibition at 1 min, 10 µM (ABCC1 (MRP1)) [%]
6 | N#Cc1ccc(CN2CCN(C(=O)c3cn(Cc4ccccc4)nc3-c3cccnc3)CC2)cc1 | 15.4 | ≥ 20 | – | – | – | – | –
7 | Cc1cc(C)c2c(n1)sc1c(N3CCN(Cc4ccccc4Cl)CC3)ncnc12 | 8.68 | ≥ 20 | – | 2.81 | – | ≥ 20 | –
8 | Fc1ccccc1N1CCN(Cc2csc(-c3ccc4c(c3)OCO4)n2)CC1 | 11.2 | ≥ 20 | – | 15.4 | – | ≥ 20 | –
9 | O=C(c1cc(-c2cccnc2)nc2ccccc12)N1CCN(Cc2cccs2)CC1 | 16 | ≥ 20 | – | 27.8 | 39.3 | ≥ 20 | ≥ 20
10 | O=C(c1ccc2c(c1)OCCO2)C1CCN(C(=O)c2ccc(-n3cccn3)cc2)CC1 | 10.4 | ≥ 20 | – | – | – | – | –
11 | Cc1ccccc1-n1c(SCC(=O)N2CCN(Cc3ccccc3)CC2)nnc1-c1cccnc1 | – | – | – | 15.6 | – | ≥ 20 | –
12 | C[C@@]1(C(=O)Nc2ccc(F)nc2)CCCN1c1nc(Nc2cc(C3CC3)n[nH]2)c2cccn2n1 [BMS-754807] | 10.2 | ≥ 20 | – | 17.7 | 36.3 | ≥ 20 | ≥ 20
